Ab BasE inh: inhibitors of Acinetobacter baumannii siderophore enzyme BasE | 84,000 tested, 0.1% active | inhibition, % (concentration not given with the values) | purified BasE, fluorescence polarization binding displacement | AID 485350; in the data active = inhibition above about 25%, passing the limit was not always enough;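 also: 0% = negative plate control signal and 100% = positive plate control signal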
KSHV LANA nucl: inhibitors of KSHV LANA binding to nucleosomes | FITC-LANA1-23 / chicken nucleosome fluorescence polarization; stronger effect = lower value | z-score (test concentration not listed) | 51,000 tested, 0.3% active | AID 720717;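 active = both repeat wells score below -2 in polarization z-score versus plate sample wells, excluding overly bright wells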
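Assay system: FITC-LANA peptide and chicken nucleosomes; input: 240 nM purified chicken nucleosomes (480 nM peptide binding sites), final; also added: 50 nM FITC-LANA1-23 probe; medium: TEN-BT buffer, pH 7.5; doses: pin-transferred compound, 100 nL; times: 10–45 min, room temperature; technique: fluorescence polarization; replication: duplicates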
* hit, by the source's call. The entries come from a sample that favours hits as a whole.

Screening CC1=C2C[C@H]3[C@@H](CC=C4C[C@@H](O)CC[C@@]43C)[C@@H]2CC[C@]12O[C@@H]1C[C@H](C)CN[C@H]1[C@H]2C returned Ab BasE inh 0.1 and KSHV LANA nucl 0.097.
CC(=O)Oc1ccc(Cl)c2cccnc12 was read as Ab BasE inh 30.4* and KSHV LANA nucl 0.177.
`C=CCn1cc(C=C2C(=O)NC(=O)NC2=O)c2ccccc21` gave Ab BasE inh 3.5 and KSHV LANA nucl -2.45*.
`O=C1NC(=O)C(=Cc2cn(CCOc3ccc4c(c3)OCO4)c3ccccc23)C(=O)N1` gave Ab BasE inh 0.6.
CCOC(=O)C1CCN(/C=C2/C(=O)NC(=O)N(Cc3ccco3)C2=O)CC1 was read as Ab BasE inh -0.8 and KSHV LANA nucl -0.537.
`Cn1cc(C(=O)O)c2ccccc21` gave KSHV LANA nucl -0.117.
Screening CN(C)C(=O)Oc1cccc2cccnc12 returned Ab BasE inh 0.3 and KSHV LANA nucl -0.685.
Screening CCn1nc(-c2ccccc2)nc2c(=O)n(C)c(=O)nc1-2 returned Ab BasE inh 7.5 and KSHV LANA nucl -9.3*.
Screening CCc1nc2cccnc2n1-c1ccc(CC(=O)N2CCN(C)CC2)cc1 returned Ab BasE inh 3.3 and KSHV LANA nucl 0.734.
